7 molecules from PMC9621298 (Journal of Enzyme Inhibition and Medicinal Chemistry, 2022) can be followed below.

Test [1] deals with T1, Siah1 (Homo sapiens, UniProt Q8IUQ4).
T1 sequence (Q8IUQ4 1-282): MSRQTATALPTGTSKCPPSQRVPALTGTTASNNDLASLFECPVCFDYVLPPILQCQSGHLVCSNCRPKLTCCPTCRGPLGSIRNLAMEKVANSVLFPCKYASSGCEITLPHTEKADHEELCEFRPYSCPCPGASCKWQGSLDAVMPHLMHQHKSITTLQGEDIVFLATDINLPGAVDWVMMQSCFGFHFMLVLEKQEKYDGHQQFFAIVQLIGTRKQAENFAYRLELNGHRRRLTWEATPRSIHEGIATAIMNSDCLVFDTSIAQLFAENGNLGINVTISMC
In words: Surface plasmon resonance. The test is classed as binding. The following applies: details are not reported. In general terms: SPR reads the build-up and loss of mass on a sensor chip optically.

Test [2] addresses T1, Siah1. Kind of test: In vitro pull-down assay with biotin-attached E3 ligase ligands. The following applies: tested as biotin-attached 5 and 6; no binding to AIMP2-DX2.
In test [3] the target is T2, AIMP2-DX2 (Homo sapiens, UniProt Q13155).
T2 sequence (Q13155 1-251 isoform Q13155-2): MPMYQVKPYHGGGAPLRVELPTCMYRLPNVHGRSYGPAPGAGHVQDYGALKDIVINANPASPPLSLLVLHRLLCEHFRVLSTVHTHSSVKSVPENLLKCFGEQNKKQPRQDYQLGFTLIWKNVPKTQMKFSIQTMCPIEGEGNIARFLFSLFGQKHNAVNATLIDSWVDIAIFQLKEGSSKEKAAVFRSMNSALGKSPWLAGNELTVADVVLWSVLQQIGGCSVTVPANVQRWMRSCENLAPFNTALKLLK
In words: Ubiquitination assay in 293 T cells expressing strep-tagged AIMP2-DX2. The settings on record: 293 T cells expressing strep-AIMP2-DX2, with MG132. The test is classed as cell-based. In outline: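 293 T cells were grown in DMEM with 10% FBS at 37 °C in 5% CO2 and expressed strep-tagged AIMP2-DX2 from the pEXPR-IBA5 vector. AIMP2-DX2 was pulled down on strep-tactin, run on SDS-PAGE and immunoblotted, including with anti-ubiquitin.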

Test [4] deals with T3, AIMP2 (Homo sapiens, UniProt Q13155).
T3 sequence (Q13155 1-320): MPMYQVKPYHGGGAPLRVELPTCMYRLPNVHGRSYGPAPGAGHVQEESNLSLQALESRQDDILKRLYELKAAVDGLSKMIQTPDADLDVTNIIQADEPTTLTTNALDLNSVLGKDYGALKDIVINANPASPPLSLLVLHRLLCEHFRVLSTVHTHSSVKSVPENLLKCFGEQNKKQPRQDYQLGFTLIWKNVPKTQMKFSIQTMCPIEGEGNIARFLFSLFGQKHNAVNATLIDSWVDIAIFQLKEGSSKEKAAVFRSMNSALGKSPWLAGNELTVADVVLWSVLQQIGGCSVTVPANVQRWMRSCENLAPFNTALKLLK
In words: Western blotting of AIMP2 level. The following applies: selectivity versus AIMP2-DX2. The format is cell-based.

Test [5] relates to Siah1-knockdowned cells. In words: MTT cell viability assay with Siah1 knockdown by si-RNA. The following applies: Figure 7(A). The test is classed as cell-based. In a few lines:
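Cells were knocked down for Siah1 with specific si-RNA and then treated with test compound. Viability was read by MTT: 96 h in serum-free medium, MTT for 1.5 h at 37 °C, formazan in DMSO, absorbance at 560 nm. Siah1 and AIMP2-DX2 protein levels were checked by immunoblotting. Three independent repeats.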
(Tetrazolium assays rely on reduction of a dye to a coloured formazan, in cell work by metabolically active cells.)

For test [6], the target named is T2, AIMP2-DX2. Kind of test: Western blotting of AIMP2-DX2 protein level. The test is classed as cell-based. The settings on record: Figure 6(A). For orientation: A western blot detects proteins with antibodies after separation by electrophoresis.
Test [7] concerns the target T4, binding of Siah1 to AIMP2-DX2 (Homo sapiens, UniProt Q13155+Q8IUQ4).
T4 sequence (Q13155 1-251 isoform Q13155-2): T2 sequence (Q13155 1-251 isoform Q13155-2)
T4 sequence (Q8IUQ4 1-282): T1 sequence (Q8IUQ4 1-282)
Kind of test: Immunoprecipitation assay: cellular binding of AIMP2-DX2 and Siah1. The test is classed as cell-based. The following applies: Figure 5(A).

The target of test [8] is T5, binding of Siah1 and AIMP2-DX2 (Homo sapiens, UniProt Q13155+Q8IUQ4).
T5 sequence (Q13155 1-251 isoform Q13155-2): T2 sequence (Q13155 1-251 isoform Q13155-2)
T5 sequence (Q8IUQ4 1-282): T1 sequence (Q8IUQ4 1-282)
In words: In vitro pull-down assay: binding of Siah1 and AIMP2-DX2. The settings on record: Figure 5(B). In a few lines:
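Direct binding of the two proteins was tested in vitro by GST pull-down with test compound present. An empty-vector control was included. GST proteins were detected by Coomassie staining.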

In test [9] the target is T2, AIMP2-DX2. In words: Screening: luminescence of luciferase-tagged AIMP2-DX2 in A549 cells. The following applies: 4 µM, 24 h. The format is cell-based.

“Also recorded” adds a separate entry of the source.

As to `Nc1cccc2c1C(=O)N(C1CCC(=O)NC1=O)C2=O` (centres unmarked) [Compound 4, pomalidomide], in test [1], the “binding affinity with Siah1 (SPR)” value is recorded as “most favourable; also recorded: some degree of binding affinity”. For the same molecule, the “binding to Siah1 (in vitro pull-down)” value in test [2] was “specifically bind to Siah1”.
As to `Cc1ccc(S(=O)(=O)N[C@@H](Cc2c[nH]c3ccccc23)C(=O)Nc2ccc(N3CCN(C(=O)CCOCCNc4cccc5c4C(=O)N(C4CCC(=O)NC4=O)C5=O)CC3)cc2)cc1` (stereo partly drawn) [Compound 45, (2S)-N-(4–(4-(3–(2-((2–(2,6-Dioxopiperidin-3-yl)-1,3-dioxoisoindolin-4-yl)amino)ethoxy)propanoyl)piperazin-1-yl)phenyl)-3-(1H-indol-3-yl)-2-((4-methylphenyl)sulfonamido)propanamide], the “ubiquitination of AIMP2-DX2” value in test [3] is “induced”. Also, the “effect on AIMP2” value in [4] is “without any effect on AIMP2”. For the same molecule, the cell viability result is given as “no significant difference in cell viability” in [5] (Siah1 knocked down using specific si-RNA) and “efficiently reduced cell viability” in [5] (Siah1 not knocked down). In [6], the “level of AIMP2-DX2 protein” value is on record as “specifically decreased”. Further, the “endogenous binding of Siah1 to AIMP2-DX2 (immunoprecipitation)” value in [7] is “enhances the endogenous binding of Siah1 to AIMP2-DX2 in a dose-dependent manner”. Moreover, the “binding of Siah1 and AIMP2-DX2 (in vitro pull-down)” value in test [8] is reported as “direct effect on binding of two proteins”.
For `O=C1CCC(N2C(=O)c3cccc(NC(=O)CCOCCOCCOCCOCCOCc4cn(Cc5ccc(S(=O)(=O)N[C@@H](Cc6c[nH]c7ccccc67)C(=O)Nc6ccc(N7CCOCC7)cc6)cc5)nn4)c3C2=O)C(=O)N1` (stereo partly drawn) [Compound 22, 1–(1-(4-(N-((S)-3-(1H-Indol-3-yl)-1-((4-morpholinophenyl)amino)-1-oxopropan-2-yl)sulfamoyl)benzyl)-1H-1,2,3-triazol-4-yl)-N-(2–(2,6-dioxopiperidin-3-yl)-1,3-dioxoisoindolin-4-yl)-2,5,8,11,14-pentaoxaheptadecan-17-amide], the “inhibitory activity on AIMP2-DX2 (in words)” value (shortened to “inhibitory activity”) in [9] was “very poor inhibitory activities”.
Turning to `O=C1CCC(N2C(=O)c3cccc(NC(=O)CCOCCOCCOCCOCCOCCOCc4cn(Cc5ccc(S(=O)(=O)N[C@@H](Cc6c[nH]c7ccccc67)C(=O)Nc6ccc(N7CCOCC7)cc6)cc5)nn4)c3C2=O)C(=O)N1` (stereo partly drawn) [Compound 23, 1–(1-(4-(N-((S)-3-(1H-Indol-3-yl)-1-((4-morpholinophenyl)amino)-1-oxopropan-2-yl)sulfamoyl)benzyl)-1H-1,2,3-triazol-4-yl)-N-(2–(2,6-dioxopiperidin-3-yl)-1,3-dioxoisoindolin-4-yl)-2,5,8,11,14,17-hexaoxaicosan-20-amide], the “inhibitory activity” value in [9] is “very poor inhibitory activities”.
For `O=C1CCC(N2C(=O)c3cccc(NC(=O)CCOCCOCCOCCOCc4cn(Cc5ccc(S(=O)(=O)N[C@@H](Cc6c[nH]c7ccccc67)C(=O)Nc6ccc(N7CCOCC7)cc6)cc5)nn4)c3C2=O)C(=O)N1` (stereo partly drawn) [Compound 21, 1–(1-(4-(N-((S)-3-(1H-Indol-3-yl)-1-((4-morpholinophenyl)amino)-1-oxopropan-2-yl)sulfamoyl)benzyl)-1H-1,2,3-triazol-4-yl)-N-(2–(2,6-dioxopiperidin-3-yl)-1,3-dioxoisoindolin-4-yl)-2,5,8,11-tetraoxatetradecan-14-amide], the “inhibitory activity” value in [9] is listed as “very poor inhibitory activities”.
Still for that read-out and setting: the entry for `O=C1CCC(N2C(=O)c3cccc(NC(=O)COCCOCCOCCOCCOCCNC(=O)c4ccc(S(=O)(=O)N[C@@H](Cc5c[nH]c6ccccc56)C(=O)Nc5ccc(N6CCOCC6)cc5)cc4)c3C2=O)C(=O)N1` (stereo partly drawn) [Compound 31, 4-(N-((S)-3-(1H-Indol-3-yl)-1-((4-morpholinophenyl)amino)-1-oxopropan-2-yl)sulfamoyl)-N-(17-((2–(2,6-dioxopiperidin-3-yl)-1,3-dioxoisoindolin-4-yl)amino)-17-oxo-3,6,9,12,15-pentaoxaheptadecyl)benzamide] is “very poor inhibitory activities”; for `O=C1CCC(N2C(=O)c3cccc(OCCOCCOCCOCCOCCOCc4cn(Cc5ccc(S(=O)(=O)N[C@@H](Cc6c[nH]c7ccccc67)C(=O)Nc6ccc(N7CCOCC7)cc6)cc5)nn4)c3C2=O)C(=O)N1` (stereo partly drawn) [Compound 16, (2S)-2-((4-((4–(16-((2–(2,6-dioxopiperidin-3-yl)-1,3-Dioxoisoindolin-4-yl)oxy)-2,5,8,11,14-pentaoxahexadecyl)-1H-1,2,3-triazol-1-yl)methyl)phenyl)sulfonamido)-3-(1H-indol-3-yl)-N-(4-morpholinophenyl)propanamide] it is “very poor inhibitory activities”.
